Some results are limits rather than exact numbers.

The target in experiment [1] is peptide-HLA-A*0201 complex (Homo sapiens, UniProt P04439, D140Y/D185E/D98H/E176V/E277Q/G131W/G231S/I119V/I121R/I166T/I218V/L300P/L318F/N151K/N90K/P208A/P217A/Q86G/Q94H/R138H/R169H/T345S). Briefly: BFA decay assay. The settings on record: T2 cells loaded with 100 µM peptide, 37°C, time required for 50% reduction of the MFI value recorded at time 0. Format: binding.
The test system of experiment [2] is MCF-7 cells (HLA-A*0201+, EPS8+). Briefly: LDH release cytotoxicity assay of peptide-specific CTLs. In kind it is cell-based, human. Conditions: effector to target cell ratio 100:1, CTLs induced with peptide 10 µg/ml. Put shortly:
(§1)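 Effectors were CTLs from donor PBMCs after three rounds of peptide stimulation over 3 weeks. Targets were plated at 5,000/well at E:T 100:1, spun 250 × g 4 min, then co-cultured 4–6 h at 37°C, 5% CO2, in phenol red-free medium with 5% FBS. Supernatant LDH gave %cytotoxicity = (experimental − effector spontaneous − target spontaneous)/(target maximum − target spontaneous) ×100. Triplicate wells, three repeats.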
For orientation: LDH leaks from cells whose membrane has failed.

Experiment [3] concerns T2 cells pulsed with corresponding peptides. Described as above. Format: cell-based, human. Conditions: effector to target cell ratio 100:1. Put shortly: as §1

FLFTPLNMV [Peptide 360]: in experiment [1], the DC50 was more than 8 h. ILDDIEFFI [Peptide 276] had a DC50 in experiment [1] of 6 to 8 h. On to KLLDAKGKV [Peptide 92], for which the “average lysis rate of MCF-7 cells” value is 51.28±1.54% in experiment [2] (donor 1) and 54.22±3.01% in experiment [2] (donor 2). Moreover, the “lysis rate of T2 cells loaded with the corresponding peptide” value in experiment [3] (donor 1) is on record as 45.41±4.16%; in experiment [3] (donor 2) it was 35.23±1.50%. QLAESVANV [Peptide 455] registered a DC50 in experiment [1] of more than 8 h.

For the origin of these results see PMC4463842 (Molecular Medicine Reports, 2015).
